Assay results gathered from unrelated publications.
Each line is one published result; the experiments were not run side by side.
Target: Homeodomain-interacting protein kinase 2 (HIPK2, Homo sapiens, UniProt Q9H2X6)

O=C(O)c1ccc2c(c1)nc(NCc1ccccc1)c1ccncc12 — remaining activity (enzyme activity; inhibitor; radiometric; 1 µM): 51%
CN([C@@H]1CCc2c(CC(=O)O)c3ccccc3n2C1)S(=O)(=O)c1ccc(F)cc1 — remaining binding (cell-free assay; competition with immobilised ligand; 1 µM): 100%
N#Cc1cccc(Nc2nc3cc(C(=O)O)ccc3c3cnccc23)c1 — remaining activity (enzyme activity; inhibitor; radiometric; 1 µM): -1%
O=C1NC(c2ccccn2)Sc2ccccc21 (stereo not drawn) — remaining binding (cell-free assay; competition with immobilised ligand; 1 µM): 80%
O=C(O)c1ccc2c(c1)nc(Nc1ccc3ccccc3c1)c1ncncc12 — remaining activity (enzyme activity; inhibitor; radiometric; 1 µM): -3%
COc1cc2ncnc(Nc3ccc(Oc4ccccc4)c(C)c3C)c2cc1OC — inhibition (enzyme activity; inhibitor; 1 µM): 1%
O=C1Nc2ccc(Cl)cc2C1=Cc1cc(Cl)c(O)c(Cl)c1 — remaining signal (cell-free assay; 0.5 µM): 122%
Cc1ccc(NC(=O)c2ccc(C)c(C(F)(F)F)c2)cc1C#Cc1nn(C2CCC(O)CC2)c2ncnc(N)c12 (stereo not drawn) — remaining signal (cell-free assay; 10 µM): 99%
COc1cccc(CCNc2nc3cc(C(=O)O)ccc3c3cncnc23)c1 — remaining activity (enzyme activity; inhibitor; radiometric; 1 µM): 22%
CN(c1ncccc1CNc1nc(Nc2ccc3c(c2)CC(=O)N3)ncc1C(F)(F)F)S(C)(=O)=O — inhibition (enzyme activity; inhibitor; 1 µM): 85.7%
C[C@H](c1cccc(C#N)c1)n1cc(Cl)cc(C(N)=O)c1=N — remaining binding (cell-free assay; competition with immobilised ligand; 1 µM): 100%
CCN(CC)CCNC(=O)c1c(C)[nH]c(/C=C2\C(=O)Nc3ccc(F)cc32)c1C — inhibition (enzyme activity; inhibitor; 0.3 µM): 20%
COc1ccc2c(c1)O[C@H](c1ccc(OC)c(OC)c1)C[C@@H]2NC(=O)C1(c2ccc3c(c2)OC(F)(F)O3)CC1 — remaining binding (cell-free assay; competition with immobilised ligand; 1 µM): 98%
O=C(O)c1ccc2c(c1)nc(Nc1ccccc1Cl)c1ncncc12 — remaining activity (enzyme activity; inhibitor; radiometric; 1 µM): 3%
Cc1ccc(Nc2nccc(N(C)c3ccc4c(C)n(C)nc4c3)n2)cc1S(N)(=O)=O — inhibition (enzyme activity; inhibitor; 10 µM): 21%
O=C1NC(=O)c2cc(Nc3ccc(F)cc3)c(Nc3ccc(F)cc3)cc21 — remaining signal (cell-free assay; 0.5 µM): 96.6%
O=C(O)c1ccc2c(c1)nc(NCCc1cccc(Cl)c1)c1ncncc12 — remaining activity (enzyme activity; inhibitor; radiometric; 1 µM): 36%
COc1cc(-c2cc(-c3ccc(N4CCNCC4)cc3)cnc2C)cc(OC)c1OC — inhibition (enzyme activity; inhibitor; 0.1 µM): 1%
CC(=O)N1CCC(c2ccc(C(=O)NC3=NCCN3)cc2C(F)(F)F)CC1 — remaining binding (cell-free assay; competition with immobilised ligand; 1 µM): 100%
CCCS(=O)(=O)Nc1ccc(F)c(C(=O)c2c[nH]c3ncc(-c4ccc(Cl)cc4)cc23)c1F — inhibition (enzyme activity; inhibitor; 1 µM): < 10%
CC/C(=N\NC(=O)NCc1cccc(O)c1)c1ccc(O)c(C)c1O — inhibition (enzyme activity; inhibitor; 0.1 µM): 2.1%
NS(=O)(=O)c1cc(NC(=O)Cc2ccccc2)ccc1Oc1cccc(Cl)c1 — remaining binding (cell-free assay; competition with immobilised ligand; 1 µM): 62%
Cc1cc(NC(=O)c2cccc3cc(-c4cccc5[nH]nc(N)c45)ccc23)ccc1F — activity vs control (enzyme activity; inhibitor; 0.1 µM): 103%
CN1CCN(c2cnc3c(C4CCN(C(=O)c5ccc(OC(F)(F)F)cc5N)CC4)ncnc3c2)CC1 — remaining binding (cell-free assay; competition with immobilised ligand; 1 µM): 100%
O=C(O)c1ccc2c(c1)nc(Nc1ccccc1)c1ccncc12 — remaining activity (enzyme activity; inhibitor; radiometric; 1 µM): 10%
N#Cc1ccc(Nc2ccc3[nH]c(=O)[nH]c3c2)c(Cl)c1 — remaining binding (cell-free assay; competition with immobilised ligand; 1 µM): 100%
O=C(O)c1ccc2c(c1)nc(Nc1ccc(F)c(Cl)c1)c1ncncc12 — remaining activity (enzyme activity; inhibitor; radiometric; 1 µM): 2%
